In PMC10114714 (ACS Bio & Med Chem Au, 2021):
“Also recorded” adds a separate entry of the source.

Assays:
human mGlu5 [1] = target: T1, human mGlu5 (Homo sapiens, UniProt P41594); experiment: cell-based
[2] = Intrinsic clearance in liver microsomes, rat; type: in vitro ADME; details: pH 7.4
[3] = Plasma protein binding, mouse; type: in vitro ADME; details: pH 7.4
mGlu1–4,7,8 = experiment: Functional selectivity over the other mGlu receptors; type: cell-based
[4] = Intrinsic clearance in liver microsomes, mouse; type: in vitro ADME; details: pH 7.4
[5] = Brain homogenate binding, rat; type: in vitro ADME; details: pH 7.4, Rat fu,b
marble burying = experiment: Marble burying assay; type: in vivo, mouse; details: male CD-1 mice, 30 mg/kg i.p., in words
[6] = Mouse IV and PO pharmacokinetics; type: in vivo
[7] = Intrinsic clearance in liver microsomes, human; type: in vitro ADME; details: pH 7.4
[8] = Plasma protein binding, human; type: in vitro ADME; details: pH 7.4
rat mGlu5 = rat mGlu5 (Rattus norvegicus, UniProt P31424); experiment: [3H]methoxyPEPy radioligand competition binding; details: for displacement of [3H]methoxyPEPy radioligand binding: concentrations up to 100 μM, in words
[9] = Plasma protein binding, rat; type: in vitro ADME; details: pH 7.4
[10] = system: amphetamine-induced hyperlocomotion; experiment: Reversal of amphetamine-induced hyperlocomotion; type: in vivo; details: rat
Procedure, shortened: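 Male Sprague–Dawley rats, n = 7-8 per group. Test compound is given i.p. at 30 or 60 mg/kg in 10% Tween 80 in H2O, 30 min before amphetamine at 0.75 mg/kg s.c. Locomotion is compared with a vehicle/amphetamine control group.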

[11] = Rat IV and PO pharmacokinetics; type: in vivo
Procedure, shortened: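 Plasma pharmacokinetics with IV dosing at 0.20 mg/kg and PO dosing at 10 mg/kg. Read-outs are Cmax, tmax, AUCinf, t1/2 and oral bioavailability F.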

[12] = Rat IV plasma/brain level; type: in vivo; details: male, Sprague-Dawley, brain and plasma, 0.2 mg/kg
human mGlu5 [13] = target: T1, human mGlu5; experiment: Calcium fluorescence triple-add assay, mGlu5 PAM mode; type: cell-based
[14] = male, Sprague-Dawley, plasma, iv, 0.2 mg/kg
[15] = male, Sprague-Dawley, plasma, po, 10 mg/kg

T1 sequence (P41594 21-1212): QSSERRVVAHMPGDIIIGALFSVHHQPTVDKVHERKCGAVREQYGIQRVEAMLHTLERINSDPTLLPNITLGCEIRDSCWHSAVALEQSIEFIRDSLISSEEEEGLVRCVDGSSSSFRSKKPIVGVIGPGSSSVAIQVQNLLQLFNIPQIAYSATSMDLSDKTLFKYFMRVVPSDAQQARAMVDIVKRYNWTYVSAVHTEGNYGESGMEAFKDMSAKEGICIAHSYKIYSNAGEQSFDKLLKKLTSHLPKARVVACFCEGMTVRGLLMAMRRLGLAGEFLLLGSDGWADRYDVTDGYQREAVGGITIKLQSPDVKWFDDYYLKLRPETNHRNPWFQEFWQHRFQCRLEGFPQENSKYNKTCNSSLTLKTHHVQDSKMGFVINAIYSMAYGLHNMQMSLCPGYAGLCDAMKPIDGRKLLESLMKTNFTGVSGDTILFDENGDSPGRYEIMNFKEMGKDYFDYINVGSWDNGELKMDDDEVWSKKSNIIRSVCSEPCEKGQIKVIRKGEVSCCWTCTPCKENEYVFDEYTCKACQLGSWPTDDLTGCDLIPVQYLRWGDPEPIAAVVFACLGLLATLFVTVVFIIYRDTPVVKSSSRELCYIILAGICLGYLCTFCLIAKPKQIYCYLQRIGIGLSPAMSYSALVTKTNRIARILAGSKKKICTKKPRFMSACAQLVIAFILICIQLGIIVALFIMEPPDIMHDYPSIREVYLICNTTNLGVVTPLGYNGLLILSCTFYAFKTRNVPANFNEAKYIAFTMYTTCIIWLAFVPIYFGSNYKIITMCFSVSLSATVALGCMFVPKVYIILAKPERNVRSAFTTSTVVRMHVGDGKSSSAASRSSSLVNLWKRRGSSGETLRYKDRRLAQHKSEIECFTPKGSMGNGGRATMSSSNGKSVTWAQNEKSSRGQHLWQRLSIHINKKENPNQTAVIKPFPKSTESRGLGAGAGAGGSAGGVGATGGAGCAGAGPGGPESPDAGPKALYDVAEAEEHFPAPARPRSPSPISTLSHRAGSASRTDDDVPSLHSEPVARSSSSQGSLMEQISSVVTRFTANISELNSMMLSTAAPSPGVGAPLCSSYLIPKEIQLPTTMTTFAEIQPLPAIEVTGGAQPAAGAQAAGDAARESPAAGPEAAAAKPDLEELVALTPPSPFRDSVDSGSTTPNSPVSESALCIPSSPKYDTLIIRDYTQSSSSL
rat mGlu5, sequence (P31424 21-1203): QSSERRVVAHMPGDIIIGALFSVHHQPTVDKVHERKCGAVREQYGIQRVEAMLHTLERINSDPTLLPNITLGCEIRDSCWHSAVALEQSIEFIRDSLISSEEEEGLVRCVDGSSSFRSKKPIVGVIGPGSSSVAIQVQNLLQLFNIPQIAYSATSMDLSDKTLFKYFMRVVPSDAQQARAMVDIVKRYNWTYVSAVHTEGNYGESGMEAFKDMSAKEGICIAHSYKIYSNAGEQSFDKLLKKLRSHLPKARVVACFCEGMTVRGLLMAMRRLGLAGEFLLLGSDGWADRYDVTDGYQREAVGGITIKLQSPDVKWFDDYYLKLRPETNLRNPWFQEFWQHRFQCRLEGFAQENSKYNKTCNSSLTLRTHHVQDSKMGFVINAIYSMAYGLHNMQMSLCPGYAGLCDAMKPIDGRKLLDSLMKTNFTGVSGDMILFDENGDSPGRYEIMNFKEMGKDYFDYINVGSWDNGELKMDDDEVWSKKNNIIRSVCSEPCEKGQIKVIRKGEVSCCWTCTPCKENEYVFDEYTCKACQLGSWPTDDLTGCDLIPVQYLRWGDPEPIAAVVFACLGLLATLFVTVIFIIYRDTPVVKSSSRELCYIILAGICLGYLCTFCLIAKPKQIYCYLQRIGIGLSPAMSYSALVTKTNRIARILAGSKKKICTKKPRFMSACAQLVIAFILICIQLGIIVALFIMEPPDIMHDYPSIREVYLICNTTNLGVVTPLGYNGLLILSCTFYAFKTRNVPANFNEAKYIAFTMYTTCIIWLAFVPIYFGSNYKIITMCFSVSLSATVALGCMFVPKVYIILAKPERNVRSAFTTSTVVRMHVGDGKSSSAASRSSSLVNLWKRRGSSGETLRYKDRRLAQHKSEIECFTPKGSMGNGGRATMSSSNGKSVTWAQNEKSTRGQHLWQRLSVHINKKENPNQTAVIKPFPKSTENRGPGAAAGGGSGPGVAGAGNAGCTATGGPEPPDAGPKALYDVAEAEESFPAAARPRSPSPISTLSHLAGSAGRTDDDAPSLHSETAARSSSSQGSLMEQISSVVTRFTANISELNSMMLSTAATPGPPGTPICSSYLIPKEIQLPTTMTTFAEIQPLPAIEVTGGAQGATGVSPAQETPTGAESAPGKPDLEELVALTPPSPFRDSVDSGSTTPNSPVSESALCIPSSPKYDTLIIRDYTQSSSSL

Cc1ccc(Nc2cc(C(=O)NCc3ccc(F)cn3)nc3ccsc23)cn1 [Compound 26]
IC50 (human mGlu5 [1]): > 30000 nM

Cc1cncc(Oc2cc(C(=O)NCc3ccc(F)cn3)nc3ccsc23)c1 [Compound 28a]
IC50 (human mGlu5 [1]): 260 nM

Cc1ncccc1Oc1cc(C(=O)NCc2ccc(F)cn2)nc2ccsc12 [Compound 28c]
IC50 (human mGlu5 [1]): > 30000 nM

O=C(NCc1ccc(F)cn1)c1cc(Oc2cccnc2)c2sccc2n1 [Compound 28d, N-((5-fluoropyridin-2-yl)methyl)-7-(pyridin-3-yloxy)thieno[3,2-b]pyridine-5-carboxamide]
CLint scaled at 1 µM [2]: 314 mL/min/kg
fraction unbound at 6 h, 5 µM [3]: 0.062
functional activity at mGlu1–4,7,8 (mGlu1–4,7,8): > 30 µM
CLint scaled at 1 µM [4]: 970 mL/min/kg
fraction unbound at 6 h, 1 µM [5]: 0.035
marble burying (marble burying): anxiolytic activity; also recorded: significant reduction in marble burying; also recorded: Inhibition of marble burying
drug in blood following PO administration ([6]; PO 10 mg/kg, in words): no measurable drug in blood
Vd ([6]; plasma, iv, 1 mg/kg): 8.2 L/kg
clearance ([6]; plasma, iv, 1 mg/kg): 141 mL/min/kg
half-life ([6]; plasma, iv, 1 mg/kg): 41.4 min
CLint scaled at 1 µM [7]: 47 mL/min/kg
fraction unbound at 6 h, 5 µM [8]: 0.068
Ki (rat mGlu5): 160 nM
displacement of [3H]methoxyPEPy radioligand binding (rat mGlu5): full displacement of radioligand binding
fraction unbound at 6 h, 5 µM [9]: 0.115

Cc1ccc(Oc2cc(C(=O)NCc3ccc(F)cn3)nc3ccsc23)nc1 [Compound 28e]
IC50 (human mGlu5 [1]): 1900 nM

Cc1ccc(Cc2cc(C(=O)NCc3ccc(F)cn3)nc3ccsc23)cn1 [Compound 27]
IC50 (human mGlu5 [1]): > 30000 nM

Cc1ccncc1Oc1cc(C(=O)NCc2ccc(F)cn2)nc2ccsc12 [Compound 28b]
IC50 (human mGlu5 [1]): 203 nM

Cc1ccc(Oc2cc(C(=O)NCc3ccc(F)cn3)nc3ccsc23)cn1 [Compound 17a, N-((5-Fluoropyridin-2-yl)methyl)-7-((6-methylpyridin-3-yl)oxy)thieno[3,2-b]pyridine-5-carboxamide]
reversal of AHL ([10]; 60 mg/kg i.p., 30 min prior to 0.75 mg/kg s.c. amphetamine): ~30%
reversal of amphetamine-induced hyperlocomotion ([10]; 30 or 60 mg/kg i.p., in words): reversed amphetamine-induced hyperlocomotion; also recorded: Dose-dependent reversal
F (%) ([11]; PO 10 mg/kg, 10 mg/kg): 8.22%
Vd [11, 14]: 2.2 L/kg
clearance [11, 14]: 36.9 mL/min/kg
half-life [11, 14]: 82.2 min
AUC(0-inf) [11, 15]: 371 ng·h/mL
Cmax [11, 15]: 152 ng/mL
Tmax [11, 15]: 30 min
CLint scaled at 1 µM [2]: 152 mL/min/kg
Kp at 0.25 h [12]: 0.83
Kp uu at 0.25 h [12]: 0.52
functional activity at mGlu1–4,7,8 (mGlu1–4,7,8): > 30 µM
fraction unbound at 6 h, 1 µM [5]: 0.03
EC50 (human mGlu5 [13]; hmGlu5 EC50 (μM), Table 2): 0.52 µM
fold improvement in potency in comparison to hit compound 12 (human mGlu5 [13]; mGlu5 PAM EC50): 5 fold
CLint scaled at 1 µM [7]: 173 mL/min/kg
fraction unbound at 6 h, 5 µM [8]: 0.056
Ki (rat mGlu5): > 10000 nM
displacement of [3H]methoxyPEPy radioligand binding (rat mGlu5): weak binding
fraction unbound at 6 h, 5 µM [9]: 0.048

Cc1ccc(Oc2ccnc(C(=O)NCc3ccc(F)cn3)c2)cn1 [Compound 21d]
mGlu5 PAM activity (human mGlu5 [13]; in words): complete loss of activity
